In ChEMBL document CHEMBL4052637, “Discovery and Characterization of R/S-N-3-Cyanophenyl-N'-(6-tert-butoxycarbonylamino-3,4-dihydro-2,2-dimethyl-2H-1-benzopyran-4-yl)urea, a New Histone Deacetylase Class III Inhibitor Exerting Antiproliferative Activity against Cancer Cell Lines” (J Med Chem, 2017):
The source made the active and inactive calls. The rule behind the calls is not given here.

What was measured:
HCC 2998 = experiment: Growth inhibition of human HCC2998 cells after 48 hrs by SRB assay; assay type: functional; conditions: HCC 2998, 48 h
[1] = Potency index, ratio of sirtinol IC50 to test compound IC50 for human U373 cells; assay type: functional, U-373MG ATCC
SW1573 = experiment: Antiproliferative activity against human SW1573 cells after 72 hrs by MTT assay; assay type: functional, cell-based
Procedure, shortened: (§1)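 MTT assay: cells in RPMI 1640 with 10% heat-inactivated FCS at 37 °C and 5% CO2 were seeded 24 h before treatment. They were exposed 72 h to compound at 0.01–100 μM, with DMSO as solvent.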

MCF7 = experiment: Growth inhibition of human MCF7 cells after 48 hrs by SRB assay; assay type: functional; conditions: MCF7, 48 h
Hs 683 [2] = experiment: Antitumor activity against CM-Dil fluorescent dye labeled human Hs683 cells xenografted in zebrafish embryo at 5 to 10 uM preincubated with tumor for 30 hrs followed by tumor implantation in zebra fish yolk sac measured after 72 hrs by fluorescence microscopy; assay type: functional, cell-based
Procedure, shortened: (§2)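 Cells were pretreated in vitro at 5 or 10 μM for 30 or 36 h and labeled with CM-DiI 2 h before injection. Then 100–200 cells were injected into the yolk sac of wild-type zebrafish 48 h post-fertilization, anesthetized in 0.02% tricaine. Embryos were kept 72 h at 28.5 °C in Danieau solution with 0.003% phenylthiourea, and fluorescence was quantified in eight fish per condition.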

UACC-62 = experiment: Growth inhibition of human UACC62 cells after 48 hrs by SRB assay; assay type: functional; conditions: UACC-62, 48 h
[3] = Antiproliferative activity against human U373 cells after 72 hrs by MTT assay; assay type: functional, cell-based, U-373MG ATCC; conditions: U373 MG; procedure, shortened: as §1
SNB-75 = experiment: Growth inhibition of human SNB75 cells after 48 hrs by SRB assay; assay type: functional; conditions: SNB-75, 48 h
UO-31 = experiment: Growth inhibition of human UO31 cells after 48 hrs by SRB assay; assay type: functional; conditions: UO-31, 48 h
BT-549 = experiment: Growth inhibition of human BT549 cells after 48 hrs by SRB assay; assay type: functional; conditions: BT-549, 48 h
[4] = target: Histone deacetylase 2 (Homo sapiens) (UniProt Q92769); experiment: Inhibition of His-tagged recombinant full length human HDAC2 expressed in baculovirus infected insect cells at 0.1 to 100 uM using Fluor-de-Lys-SIRT1 as substrate after 15 mins by fluorescence assay
Histone deacetylase 2 (Homo sapiens), sequence (Q92769 whole entry): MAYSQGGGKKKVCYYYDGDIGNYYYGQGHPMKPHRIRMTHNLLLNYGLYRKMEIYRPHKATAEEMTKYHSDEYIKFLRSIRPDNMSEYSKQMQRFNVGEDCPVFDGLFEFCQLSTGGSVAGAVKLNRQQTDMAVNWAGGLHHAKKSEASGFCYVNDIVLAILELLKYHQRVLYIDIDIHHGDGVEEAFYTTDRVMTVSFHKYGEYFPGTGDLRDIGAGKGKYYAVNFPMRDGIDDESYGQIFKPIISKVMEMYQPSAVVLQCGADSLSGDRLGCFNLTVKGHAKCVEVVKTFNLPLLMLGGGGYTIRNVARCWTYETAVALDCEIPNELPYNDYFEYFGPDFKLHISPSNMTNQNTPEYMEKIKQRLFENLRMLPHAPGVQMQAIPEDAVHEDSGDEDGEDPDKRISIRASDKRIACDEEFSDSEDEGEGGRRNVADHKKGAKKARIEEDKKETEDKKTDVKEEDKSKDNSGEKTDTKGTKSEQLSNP

KB 3-1 = experiment: Antiproliferative activity against human KB-3-1 cells after 72 hrs by MTT assay; assay type: functional, cell-based; procedure, shortened: as §1
SW-620 = experiment: Growth inhibition of human SW620 cells after 48 hrs by SRB assay; assay type: functional; conditions: SW-620, 48 h
SK-MEL-28 = experiment: Growth inhibition of human SK-MEL-28 cells after 48 hrs by SRB assay; assay type: functional; conditions: SK-MEL-28, 48 h
[5] = Selectivity index, ratio of IC50 for mouse astrocytes to IC50 for human U373 cells
U-373MG ATCC = experiment: Antiproliferative activity against human U373 cells transfected with SIRT1/2 siRNA at IC50 for MTT assay after 72 hrs by time-lapse videomicroscopy; assay type: functional, cell-based
[6] = target: Histone deacetylase 11 (Homo sapiens) (UniProt Q96DB2); experiment: Inhibition of N-terminal His-tagged recombinant human HDAC11 expressed in baculovirus infected insect Sf9 cells at 0.1 to 100 uM using Fluor-de-Lys-SIRT1 as substrate after 15 mins by fluorescence assay
Histone deacetylase 11 (Homo sapiens), sequence (Q96DB2 whole entry): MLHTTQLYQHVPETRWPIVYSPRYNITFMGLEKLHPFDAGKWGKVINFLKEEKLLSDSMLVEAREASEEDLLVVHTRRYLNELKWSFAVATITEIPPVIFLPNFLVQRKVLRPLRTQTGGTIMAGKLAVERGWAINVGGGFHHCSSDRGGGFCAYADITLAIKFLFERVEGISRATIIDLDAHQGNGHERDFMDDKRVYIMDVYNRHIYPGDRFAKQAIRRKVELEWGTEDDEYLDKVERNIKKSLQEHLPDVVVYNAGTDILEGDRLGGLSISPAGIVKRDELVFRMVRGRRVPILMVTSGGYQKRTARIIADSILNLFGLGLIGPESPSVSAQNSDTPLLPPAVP

[7] = target: T1, NAD-dependent protein deacetylase sirtuin-2 (Homo sapiens) (UniProt Q8IXJ6); experiment: Inhibition of SIRT2 in human Hs683 cells assessed as increase of alpha-tubulin acetylation at 10 uM after 8 hrs by Western blotting method relative to control; assay type: cell-based
T1 sequence (whole entry): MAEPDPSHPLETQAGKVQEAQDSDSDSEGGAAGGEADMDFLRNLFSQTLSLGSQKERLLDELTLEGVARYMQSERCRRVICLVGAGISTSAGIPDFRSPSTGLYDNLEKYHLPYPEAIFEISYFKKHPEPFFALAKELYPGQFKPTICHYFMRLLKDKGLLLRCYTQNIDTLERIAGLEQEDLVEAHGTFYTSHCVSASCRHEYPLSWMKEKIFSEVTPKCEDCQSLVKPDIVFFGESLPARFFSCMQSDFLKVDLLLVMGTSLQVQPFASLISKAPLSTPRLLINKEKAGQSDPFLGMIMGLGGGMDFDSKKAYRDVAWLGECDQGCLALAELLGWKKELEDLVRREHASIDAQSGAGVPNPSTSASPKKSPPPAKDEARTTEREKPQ

RPMI-8226 = experiment: Growth inhibition of human RPMI8226 cells after 48 hrs by SRB assay; assay type: functional; conditions: RPMI-8226, 48 h
Hs 683 [8] = experiment: Cell cycle arrest in human Hs683 cells assessed as accumulation at G1 phase at IC50 after 24 to 48 hrs by propidium iodide staining-based flow cytometry; assay type: functional
Procedure, shortened: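 Cells were exposed to compound at the IC50 for each line from the 72 h MTT assay, or to a reference HDAC inhibitor at 2 μM. Cell cycle distribution was analyzed after 24 and 48 h. Results are mean ± SD of three independent experiments, with p values against control cells.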

Malme-3M = experiment: Growth inhibition of human MALME-3M cells after 48 hrs by SRB assay; assay type: functional
Hs 683 [9] = experiment: Antitumor activity against CM-Dil fluorescent dye labeled human Hs683 cells xenografted in zebrafish embryo at 10 uM preincubated with tumor for 36 hrs followed by tumor implantation in zebra fish yolk sac measured after 72 hrs by fluorescence microscopy; assay type: functional, cell-based; procedure, shortened: as §2
A549 = experiment: Growth inhibition of human A549 cells after 48 hrs by SRB assay; assay type: functional; conditions: A549, 48 h
HCT-15 = experiment: Growth inhibition of human HCT15 cells after 48 hrs by SRB assay; assay type: functional; conditions: HCT-15, 48 h
LOX IMVI = experiment: Growth inhibition of human LOXIMVI cells after 48 hrs by SRB assay; assay type: functional

In the case of `CC(C)(C)OC(=O)Nc1ccc2c(c1)C(NC(=O)Nc1cccc(C#N)c1)CC(C)(C)O2` (stereo not given), the GI50 (HCC 2998) is reported as 5.13 µM, the “Ratio IC50” value [1] is reported as 6 and the Activity (SW1573) is reported as “Active”. The GI50 (MCF7) was 2.14 µM, the Activity (Hs 683 [2]) was “Active” and the GI50 (UACC-62) was 1 µM. For the same compound, the IC50 [3] was 6 to 7.5 µM, the GI50 (SNB-75) was 5.89 µM and the GI50 (UO-31) was 4.27 µM. For the same compound, the GI50 (BT-549) was 3.8 µM, the inhibition [4] was “inactive” and the Activity (KB 3-1) was “Active”. The GI50 (SW-620) was 3.8 µM, the GI50 (SK-MEL-28) was 6.46 µM and the “Ratio IC50” value [5] was over 10. The Activity (U-373MG ATCC) was “Active”, the inhibition [6] was “inactive” and the fold change (FC) [7] was 1.6. The GI50 (RPMI-8226) was 1.62 µM, the Activity (Hs 683 [8]) was “Active” and the GI50 (Malme-3M) was 4.07 µM. The Activity (Hs 683 [9]) was “Active”, the GI50 (A549) was 2.75 µM and the GI50 (HCT-15) was 2 µM. The GI50 (LOX IMVI) was 1.62 µM.
